Assay results pooled from the literature.
Compare with care: the assays were run in different laboratories.
MAP3K21: Mitogen-activated protein kinase kinase kinase 21 (MAP3K21, Homo sapiens, UniProt Q5TCX8)
ache: Acetylcholinesterase (ache, Electrophorus electricus, UniProt O42275)
STK17B: Serine/threonine-protein kinase 17B (STK17B, Homo sapiens, UniProt O94768)
STK32A: Serine/threonine-protein kinase 32A (STK32A, Homo sapiens, UniProt Q8WU08)
RPS6KB2: Ribosomal protein S6 kinase beta-2 (RPS6KB2, Homo sapiens, UniProt Q9UBS0)

The activity vs control of Cc1ccc(C(=O)NCc2ccsc2)cc1C#Cc1cn(C(C)C)c2ncnc(N)c12 is reported as 81% (MAP3K21; enzyme activity, inhibitor; 1 µM).
COc1nccc(CN2Cc3cc(OC)c(OC)cc3C2=O)n1 has an inhibition of -0.39% (ache; enzyme activity, inhibitor; 1 µM).
For Cc1nn(CC(F)(F)F)cc1Nc1ncc(C2CC2)c(NCc2ccc(S(N)(=O)=O)cc2)n1, the remaining activity was 88% (STK17B; enzyme activity, inhibitor, radiometric; 1 µM).
For COc1cc2c(cc1OC)C(=O)N(Cc1ccc(F)nc1)C2, the inhibition was -1.57% (ache; enzyme activity, inhibitor; 1 µM).
NS(=O)(=O)c1ccc(CNc2ccnc(Nc3cccc(CN4CCOCC4)c3)n2)cc1 has a remaining activity of 96% (STK17B; enzyme activity, inhibitor, radiometric; 1 µM).
With Cn1c2c(Cl)c(Cl)ccc2c2cn[nH]c(=O)c21 the ΔTm was -0.4 °C (STK32A; thermal stability, DSF; 10 µM).
Brc1cnc(Nc2cccc(CN3CCOCC3)c2)nc1NCCc1c[nH]cn1 has a remaining activity of 4% (STK17B; enzyme activity, inhibitor, radiometric; 1 µM).
The inhibition of COc1cc2c(cc1OC)C(=O)N(CCc1c[nH]c3ccccc13)C2 is reported as -4.59% (ache; enzyme activity, inhibitor; 1 µM).
CC(C)(C)c1nc(-c2cccc(NS(=O)(=O)c3c(F)cccc3F)c2F)c(-c2ccnc(N)n2)s1 has a remaining activity of 98% (RPS6KB2; enzyme activity, inhibitor, radiometric; 1 µM).
N#CC1c2c([nH]c3c(Cl)c(Cl)ccc23)C(=O)NC12CCCCC2 (racemic) has a ΔTm of 0.1 °C (STK32A; thermal stability, DSF; 10 µM).
COc1cc2c(cc1OC)C(=O)N(Cc1ccccn1)C2 has an inhibition of 4.59% (ache; enzyme activity, inhibitor; 1 µM).
Cn1c2c(Cl)c(Cl)ccc2c2cc[nH]c(=O)c21 has a ΔTm of -0.4 °C (STK32A; thermal stability, DSF; 10 µM).
With NS(=O)(=O)c1ccc(CNc2nc(Nc3cccc(CN4CCOCC4)c3)ncc2C2CC2)cc1 the remaining activity was 84% (STK17B; enzyme activity, inhibitor, radiometric; 1 µM).
The remaining activity of CC(C)(C)c1nc2c(s1)c1nc(N)ncc1c1ccc(NS(=O)(=O)c3c(F)cccc3F)c(F)c12 is reported as 90% (MAP3K21; enzyme activity, inhibitor, radiometric; 1 µM).
For CCCCCCCOc1ccc(CCC(N)(CO)COP(=O)(O)O)cc1C(F)(F)F (stereo not shown), the Emax was 92% (Sphingosine 1-phosphate receptor 1 (S1PR1, Homo sapiens, UniProt P21453); calcium signal, agonist, fluorescence).
With CCCOc1ccc(OC)c(F)c1C(=O)c1ccc(C(=O)N[C@@H]2CNC[C@H]2NC(=O)c2ccc3[nH]ncc3c2)cc1 the remaining activity was 1% (RAC-gamma serine/threonine-protein kinase (AKT3, Homo sapiens, UniProt Q9Y243); enzyme activity, inhibitor; 10 µM).
O=C(NCCCNc1nc(Nc2cccc(NC(=O)N3CCCC3)c2)ncc1C1CC1)C1CCC1 gave a remaining activity of 3% (STK17B; enzyme activity, inhibitor, radiometric; 1 µM).
With COc1cc2c(cc1OC)C(=O)N(CC1CCN(Cc3ccsc3)CC1)C2 the inhibition was 13.9% (ache; enzyme activity, inhibitor; 1 µM).
NS(=O)(=O)c1ccc(CNc2ccnc(Nc3cccc(NC(=O)N4CCCC4)c3)n2)cc1 gave a remaining activity of 96% (STK17B; enzyme activity, inhibitor, radiometric; 1 µM).
For O[C@@H]1[C@H](O)CO[C@H]1n1cnc2c(NCc3cccc(Cl)c3)nc(Cl)nc21, the inhibition was 36% (Adenosine receptor A1 (ADORA1, Homo sapiens, UniProt P30542); ligand displacement, radioligand; 10 µM, cell membranes).
CN1CCc2cc(Nc3ncc(C4CC4)c(NCCCNC(=O)C4CCC4)n3)ccc2C1 has a remaining activity of 4% (STK17B; enzyme activity, inhibitor, radiometric; 1 µM).
With COc1cc2c(cc1OC)C(=O)N(Cc1ccc3ccccc3n1)C2 the inhibition was 3.28% (ache; enzyme activity, inhibitor; 1 µM).
With O=C(NCCCNc1nc(Nc2cccc(NC(=O)N3CCCC3)c2)ncc1I)c1cccs1 the remaining activity was 4% (STK17B; enzyme activity, inhibitor, radiometric; 1 µM).
For COc1cc2c(cc1OC)C(=O)N(Cc1cccnc1)C2, the inhibition was 0.13% (ache; enzyme activity, inhibitor; 1 µM).
The remaining activity of CC(C)(O)[C@H]1CC[C@H](Nc2ccc3ncc(-c4cccc(C(F)(F)F)c4)n3n2)CC1 is reported as 82.3% (RPS6KB2; enzyme activity, inhibitor; 1 µM).
